Results taken from ChEMBL document CHEMBL1165947, “Synthesis and antitumor activity of 2,5-bis(3'-indolyl)-furans and 3,5-bis(3'-indolyl)-isoxazoles, nortopsentin analogues” (Bioorg Med Chem, 2010).
Converted amounts (≈) assume the structure as drawn.

Legend:
786-0 = test: Growth inhibition of human 786-0 cells; format: functional
A498 = test: Growth inhibition of human A498 cells; format: functional
ACHN = test: Growth inhibition of human ACHN cells; format: functional
CAKI-1 = test: Growth inhibition of human Caki1 cells; format: functional
RXF 393 = test: Growth inhibition of human RXF393 cells; format: functional
Method in brief: (§1)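 Values come from the NCI in vitro disease-oriented human tumor cell screen. GI50 is the concentration giving 50% growth inhibition of tumor cells; pGI50 is its −log molar form.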

SN12C = test: Growth inhibition of human SN12C cells; format: functional; method in brief: as §1
TK-10 = test: Growth inhibition of human TK10 cells; format: functional; method in brief: as §1
UO-31 = test: Growth inhibition of human UO31 cells; format: functional; method in brief: as §1
DU-145 [1] = test: Growth inhibition of human DU145 cells; format: functional
MCF7 [2] = test: Growth inhibition of human MCF7 cells; format: functional; method in brief: as §1
MDA-MB-231 = test: Growth inhibition of human MDA-MB-231 cells; format: functional; method in brief: as §1
[3] = Growth inhibition of human Hs 578T cells; format: functional
T47D = test: Growth inhibition of human T47D cells; format: functional; method in brief: as §1
[4] = Cytotoxicity against human BXF 1218L cells after 4 days by modified propidium iodide staining-based fluorescence assay; format: functional, cell-based; conditions: 96 h
Method in brief: (§2)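 Cells cultured in RPMI 1640 with 10% fetal calf serum and 0.1 mg/mL gentamicin at 37 °C, 5% CO2. Cells from exponential cultures were trypsinized and plated at 4.000-20.000 cells/well by line. After 24 h recovery, compounds were added at five log-spaced concentrations (highest 100 μg/mL) for 4 days. Proliferation was read as DNA content with aqueous propidium iodide (7 μg/ml), fluorescence ex 530/em 620 nm. Points were run in triplicate.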

T-24 = test: Cytotoxicity against human T24 cells after 4 days by modified propidium iodide staining-based fluorescence assay; format: functional, cell-based; conditions: T-24, 96 h; method in brief: as §2
SF-268 = test: Cytotoxicity against human SF268 cells after 4 days by modified propidium iodide staining-based fluorescence assay; format: functional, cell-based; conditions: SF-268, 96 h; method in brief: as §2
HCT-116 = test: Cytotoxicity against human HCT116 cells after 4 days by modified propidium iodide staining-based fluorescence assay; format: functional, cell-based; conditions: HCT-116, 96 h; method in brief: as §2
HT-29 = test: Cytotoxicity against human HT-29 cells after 4 days by modified propidium iodide staining-based fluorescence assay; format: functional, cell-based; conditions: HT-29, 96 h; method in brief: as §2
[5] = Cytotoxicity against human GXF251L cells after 4 days by modified propidium iodide staining-based fluorescence assay; format: functional, cell-based; conditions: GXF 251L, 96 h; method in brief: as §2
[6] = Cytotoxicity against human LXFL 1121L cells after 4 days by modified propidium iodide staining-based fluorescence assay; format: functional, cell-based; conditions: 96 h; method in brief: as §2
[7] = Cytotoxicity against human LXFA 289L cells after 4 days by modified propidium iodide staining-based fluorescence assay; format: functional, cell-based; conditions: 96 h; method in brief: as §2
[8] = Cytotoxicity against human LXFA 526L cells after 4 days by modified propidium iodide staining-based fluorescence assay; format: functional, cell-based; conditions: 96 h; method in brief: as §2
A549 = test: Cytotoxicity against human A549 cells after 4 days by modified propidium iodide staining-based fluorescence assay; format: functional, cell-based; conditions: A549, 96 h; method in brief: as §2
[9] = Cytotoxicity against human LXFA 629L cells after 4 days by modified propidium iodide staining-based fluorescence assay; format: functional, cell-based; conditions: 96 h; method in brief: as §2
NCI-H460 = test: Cytotoxicity against human H460 cells after 4 days by modified propidium iodide staining-based fluorescence assay; format: functional, cell-based; conditions: NCI-H460, 96 h; method in brief: as §2
[10] = Cytotoxicity against human MAXF 401NL cells after 4 days by modified propidium iodide staining-based fluorescence assay; format: functional, cell-based; conditions: 96 h; method in brief: as §2
MCF7 [11] = test: Cytotoxicity against human MCF7 cells after 4 days by modified propidium iodide staining-based fluorescence assay; format: functional, cell-based; conditions: MCF7, 96 h; method in brief: as §2
[12] = Cytotoxicity against human MEXF 276L cells after 4 days by modified propidium iodide staining-based fluorescence assay; format: functional, cell-based; conditions: MEXF276L, 96 h; method in brief: as §2
[13] = Cytotoxicity against human MEXF 462NL cells after 4 days by modified propidium iodide staining-based fluorescence assay; format: functional, cell-based; conditions: 96 h; method in brief: as §2
[14] = Cytotoxicity against human MEXF 520L cells after 4 days by modified propidium iodide staining-based fluorescence assay; format: functional, cell-based; conditions: 96 h; method in brief: as §2
[15] = Cytotoxicity against human 899L cells after 4 days by modified propidium iodide staining-based fluorescence assay; format: functional, cell-based; conditions: 96 h; method in brief: as §2
OVCAR-3 = test: Cytotoxicity against human OVCAR-3 cells after 4 days by modified propidium iodide staining-based fluorescence assay; format: functional, cell-based; conditions: OVCAR-3, 96 h; method in brief: as §2
[16] = Cytotoxicity against human 1657L cells after 4 days by modified propidium iodide staining-based fluorescence assay; format: functional, cell-based; conditions: 96 h; method in brief: as §2
PANC-1 = test: Cytotoxicity against human PANC1 cells after 4 days by modified propidium iodide staining-based fluorescence assay; format: functional, cell-based; conditions: PANC-1, 96 h; method in brief: as §2
CWR22R = test: Cytotoxicity against human 22Rv1 cells after 4 days by modified propidium iodide staining-based fluorescence assay; format: functional, cell-based; conditions: 22Rv1, 96 h; method in brief: as §2
DU-145 [17] = test: Cytotoxicity against human DU145 cells after 4 days by modified propidium iodide staining-based fluorescence assay; format: functional, cell-based; conditions: DU-145, 96 h; method in brief: as §2
LNCaP = test: Cytotoxicity against human LNCAP cells after 4 days by modified propidium iodide staining-based fluorescence assay; format: functional, cell-based; conditions: 96 h; method in brief: as §2
[18] = Cytotoxicity against human PC3M cells after 4 days by modified propidium iodide staining-based fluorescence assay; format: functional, cell-based; conditions: PC-3M, 96 h; method in brief: as §2
[19] = Cytotoxicity against human 1752L cells after 4 days by modified propidium iodide staining-based fluorescence assay; format: functional, cell-based; conditions: 96 h; method in brief: as §2
[20] = Cytotoxicity against human 1781L cells after 4 days by modified propidium iodide staining-based fluorescence assay; format: functional, cell-based; conditions: 96 h; method in brief: as §2
[21] = Cytotoxicity against human RXF 486L cells after 4 days by modified propidium iodide staining-based fluorescence assay; format: functional, cell-based; conditions: 96 h; method in brief: as §2
[22] = Cytotoxicity against human UXF 1138L cells after 4 days by modified propidium iodide staining-based fluorescence assay; format: functional, cell-based; conditions: 96 h; method in brief: as §2

With `COc1ccc2c(c1)c(-c1ccc(-c3cn(C)c4ccc(OC)cc34)o1)cn2C` the GI50 (786-0) was > 100 µM, the GI50 (A498) was > 100 µM and the GI50 (ACHN) was 3.74 µM. The GI50 (CAKI-1) was 17.1 µM, the GI50 (RXF 393) was 10.4 µM and the GI50 (SN12C) was 21.6 µM. For the same compound, the GI50 (TK-10) was 11 µM, the GI50 (UO-31) was 3.6 µM and the GI50 (DU-145 [1]) was > 100 µM. The GI50 (MCF7 [2]) was 17.3 µM, the GI50 (MDA-MB-231) was 4.2 µM and the GI50 [3] was 5.11 µM. For the same compound, the GI50 (T47D) was 2.72 µM, the IC50 [4] was 15.7 µg/mL (≈ 40.6 µM) and the IC50 (T-24) was > 100 µg/mL. The IC50 (SF-268) was 35.1 µg/mL (≈ 90.8 µM), the IC50 (HCT-116) was 50.4 µg/mL (≈ 130 µM) and the IC50 (HT-29) was > 100 µg/mL. The IC50 [5] was 3.8 µg/mL (≈ 9.83 µM), the IC50 [6] was 43.4 µg/mL (≈ 112 µM) and the IC50 [7] was > 100 µg/mL. It also gave an IC50 [8] of 5.8 µg/mL (≈ 15 µM), an IC50 (A549) of 9.6 µg/mL (≈ 24.8 µM) and an IC50 [9] of 4.1 µg/mL (≈ 10.6 µM). For the same compound, the IC50 (NCI-H460) was 22.2 µg/mL (≈ 57.4 µM), the IC50 [10] was 8.1 µg/mL (≈ 21 µM) and the IC50 (MCF7 [11]) was 6.2 µg/mL (≈ 16 µM). For the same compound, the IC50 [12] was 3.8 µg/mL (≈ 9.83 µM), the IC50 [13] was 12.5 µg/mL (≈ 32.3 µM) and the IC50 [14] was 6.4 µg/mL (≈ 16.6 µM). For the same compound, the IC50 [15] was > 100 µg/mL, the IC50 (OVCAR-3) was 4.2 µg/mL (≈ 10.9 µM) and the IC50 [16] was > 100 µg/mL. For the same compound, the IC50 (PANC-1) was 6.4 µg/mL (≈ 16.6 µM), the IC50 (CWR22R) was 33.7 µg/mL (≈ 87.2 µM) and the IC50 (DU-145 [17]) was > 100 µg/mL. For the same compound, the IC50 (LNCaP) was 28.2 µg/mL (≈ 73 µM), the IC50 [18] was 4.1 µg/mL (≈ 10.6 µM) and the IC50 [19] was 77.4 µg/mL (≈ 200 µM). For the same compound, the IC50 [20] was 22 µg/mL (≈ 56.9 µM), the IC50 [21] was > 100 µg/mL and the IC50 [22] was 13.7 µg/mL (≈ 35.5 µM).
